Columns and labels:
[1] = species on record: Cavia porcellus; assay: Effective concentration required for its inhibition of nonspecific binding to guinea pig ileal membranes; type: functional
[2] = molecular target: T1, Neuromedin-K receptor (Rattus norvegicus, UniProt P16177); assay: Concentration required to inhibit the specific binding of [125I]BH-ELE to Neurokinin-3 (NK-3) receptor in rat brain synaptosomes; type: subcellular
T1 sequence (P16177 whole entry): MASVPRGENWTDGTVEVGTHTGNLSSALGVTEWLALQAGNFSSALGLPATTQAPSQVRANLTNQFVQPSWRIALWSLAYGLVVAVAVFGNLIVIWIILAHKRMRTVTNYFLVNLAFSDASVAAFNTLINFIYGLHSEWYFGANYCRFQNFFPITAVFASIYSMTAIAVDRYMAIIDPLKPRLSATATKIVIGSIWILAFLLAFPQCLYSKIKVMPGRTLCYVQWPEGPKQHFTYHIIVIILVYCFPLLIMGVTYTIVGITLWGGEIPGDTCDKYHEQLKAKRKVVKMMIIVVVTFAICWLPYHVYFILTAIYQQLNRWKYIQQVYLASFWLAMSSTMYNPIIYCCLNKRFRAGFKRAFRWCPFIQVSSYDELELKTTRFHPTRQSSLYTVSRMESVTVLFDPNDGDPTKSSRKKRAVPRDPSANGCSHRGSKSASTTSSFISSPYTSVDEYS
How it was run: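 Rat brain synaptosomes in Krebs-Ringer phosphate buffer with BSA, bacitracin and glucose. Incubated 15 min at 20 °C with 40 pM [125I]BHELE and increasing peptide concentrations, gamma counted. Triplicates, two to eight independent experiments; nonspecific binding defined with eledoisin 10⁻⁶ M. IC50 estimated from Hill plots of titration curves.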

[3] = molecular target: Substance-P receptor (Rattus norvegicus, UniProt P14600); assay: Concentration required to inhibit the specific binding of [125I]BH-SP to Neurokinin-1 (NK-1) receptor in rat brain synaptosomes; type: subcellular
Substance-P receptor, sequence (P14600 whole entry): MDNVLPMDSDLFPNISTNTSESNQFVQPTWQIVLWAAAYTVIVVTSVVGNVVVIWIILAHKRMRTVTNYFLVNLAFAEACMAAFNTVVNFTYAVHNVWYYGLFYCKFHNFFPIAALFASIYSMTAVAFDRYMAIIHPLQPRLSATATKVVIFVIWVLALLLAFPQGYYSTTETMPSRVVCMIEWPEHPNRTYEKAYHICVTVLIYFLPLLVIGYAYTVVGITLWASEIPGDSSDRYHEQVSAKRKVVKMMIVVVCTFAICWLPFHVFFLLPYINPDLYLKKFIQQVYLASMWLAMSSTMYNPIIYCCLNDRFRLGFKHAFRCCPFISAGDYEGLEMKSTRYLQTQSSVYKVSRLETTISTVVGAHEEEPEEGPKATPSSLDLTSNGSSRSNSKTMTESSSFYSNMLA

[4] = molecular target: T2, Substance-K receptor (Rattus norvegicus, UniProt P16610); assay: Concentration required to inhibit the specific binding of [3H]NKA to Neurokinin-2 (NK-2) receptor in rat duodenum membranes
T2 sequence (P16610 whole entry): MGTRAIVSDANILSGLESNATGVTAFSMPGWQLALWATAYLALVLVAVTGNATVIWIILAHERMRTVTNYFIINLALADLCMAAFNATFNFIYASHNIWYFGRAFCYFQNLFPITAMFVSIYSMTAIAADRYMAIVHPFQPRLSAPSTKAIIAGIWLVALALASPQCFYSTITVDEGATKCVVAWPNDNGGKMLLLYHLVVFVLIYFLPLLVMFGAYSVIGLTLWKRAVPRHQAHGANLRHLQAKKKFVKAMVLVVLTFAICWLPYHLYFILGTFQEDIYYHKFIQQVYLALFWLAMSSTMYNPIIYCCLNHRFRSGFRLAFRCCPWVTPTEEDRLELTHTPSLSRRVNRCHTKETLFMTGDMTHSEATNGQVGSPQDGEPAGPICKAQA

| SMILES | EC50 [1] [nM] | IC50 [2] [nM] | IC50 [3] [nM] | IC50 [4] [nM] |
| --- | --- | --- | --- | --- |
| CSCC[C@H](NC(=O)[C@H](CC(C)C)NC(=O)CNC(=O)[C@@H](NC(=O)[C@H](Cc1ccccc1)NC(=O)[C@H](CCC(N)=O)NC(=O)[C@H](CCC(N)=O)NC(=O)[C@@H]1CCCN1C(=O)[C@H](CCCCN)NC(=O)[C@@H]1CCCN1C(=O)[C@@H](N)CCCNC(=N)N)[C@H]1CCc2cc3ccccc3cc21)C(N)=O | – | 110 | 0.6 | 29 |
| CSCC[C@H](NC(=O)[C@H](CC(C)C)NC(=O)[C@@H]1CCCN1C(=O)[C@H](Cc1ccccc1)NC(=O)[C@H](Cc1ccccc1)NC(=O)[C@H](CCC(N)=O)NC(=O)[C@H](CCC(N)=O)NC(=O)[C@@H]1CCCN1C(=O)[C@H](CCCCN)NC(=O)[C@@H]1CCCN1C(=O)[C@@H](N)CCCN=C(N)N)C(N)=O | 2 | > 10000 | 2.9 | > 10000 |
| CSCC[C@H](NC(=O)[C@H](CC(C)C)NC(=O)CNC(=O)[C@@H](NC(=O)[C@H](Cc1ccccc1)NC(=O)[C@H](CCC(N)=O)NC(=O)[C@H](CCC(N)=O)NC(=O)[C@@H]1CCCN1C(=O)[C@H](CCCCN)NC(=O)[C@@H]1CCCN1C(=O)[C@@H](N)CCCN=C(N)N)C(C)(C)C)C(N)=O | 2.5 | 65 | 2.6 | 9 |
| CSCC[C@H](NC(=O)[C@H](CC(C)C)NC(=O)CNC(=O)[C@H](CCSC)NC(=O)[C@H](Cc1ccccc1)NC(=O)[C@H](CCC(N)=O)NC(=O)[C@H](CCC(N)=O)NC(=O)[C@@H]1CCCN1C(=O)[C@H](CCCCN)NC(=O)[C@@H]1CCCN1C(=O)[C@@H](N)CCCNC(=N)N)C(N)=O | – | 1200 | 18 | – |
| CSCC[C@H](NC(=O)[C@H](CC(C)C)NC(=O)CNC(=O)[C@H](Cc1ccccc1)NC(=O)[C@H](CCSC)NC(=O)[C@H](CCC(N)=O)NC(=O)[C@H](CCC(N)=O)NC(=O)[C@@H]1CCCN1C(=O)[C@H](CCCCN)NC(=O)[C@@H]1CCCN1C(=O)[C@@H](N)CCCNC(=N)N)C(N)=O | – | 7400 | 2700 | – |
| CSCC[C@H](NC(=O)[C@H](CC(C)C)NC(=O)CNC(=O)[C@@H](NC(=O)[C@H](Cc1ccccc1)NC(=O)[C@H](CCC(N)=O)NC(=O)[C@H](CCC(N)=O)NC(=O)[C@@H]1CCCN1C(=O)[C@H](CCCCN)NC(=O)[C@@H]1CCCN1C(=O)[C@@H](N)CCCN=C(N)N)C(C)(C)S(C)(=O)=O)C(N)=O | 1.1 | 190 | 7.84 | 160 |
| CSCC[C@H](NC(=O)[C@H](CC(C)C)NC(=O)CNC(=O)[C@@H](NC(=O)[C@H](Cc1ccccc1)NC(=O)[C@H](CCC(N)=O)NC(=O)[C@H](CCC(N)=O)NC(=O)[C@@H]1CCCN1C(=O)[C@H](CCCCN)NC(=O)[C@@H]1CCCN1C(=O)[C@@H](N)CCCNC(=N)N)C1c2ccccc2-c2ccccc21)C(N)=O | – | 91 | 2.5 | 41 |
| CSCC[C@H](NC(=O)[C@H](CC(C)C)NC(=O)CNC(=O)[C@@H](NC(=O)[C@H](Cc1ccccc1)NC(=O)[C@H](CCC(N)=O)NC(=O)[C@H](CCC(N)=O)NC(=O)[C@@H]1CCCN1C(=O)[C@H](CCCCN)NC(=O)[C@@H]1CCCN1C(=O)[C@@H](N)CCCN=C(N)N)C1c2ccccc2-c2ccccc21)C(N)=O | 5.7 | – | – | – |
| CSCC[C@H](NC(=O)[C@H](CC(C)C)NC(=O)CNC(=O)[C@@H](NC(=O)[C@H](Cc1ccccc1)NC(=O)[C@H](CCC(N)=O)NC(=O)[C@H](CCC(N)=O)NC(=O)[C@@H]1CCCN1C(=O)[C@H](CCCCN)NC(=O)[C@@H]1CCCN1C(=O)[C@@H](N)CCCNC(=N)N)C(C)(C)SC)C(N)=O | – | 170 | 2.4 | 68 |
| CSCC[C@H](NC(=O)[C@H](CC(C)C)NC(=O)CNC(=O)[C@@H](NC(=O)[C@H](Cc1ccccc1)NC(=O)[C@H](CCC(N)=O)NC(=O)[C@H](CCC(N)=O)NC(=O)[C@@H]1CCCN1C(=O)[C@H](CCCCN)NC(=O)[C@@H]1CCCN1C(=O)[C@@H](N)CCCN=C(N)N)C(C)(C)SC)C(N)=O | 1.7 | – | – | – |
| CSCC[C@H](NC(=O)[C@H](CC(C)C)NC(=O)CNC(=O)[C@H](Cc1ccccc1)NC(=O)[C@@H](NC(=O)[C@H](CCC(N)=O)NC(=O)[C@H](CCC(N)=O)NC(=O)[C@@H]1CCCN1C(=O)[C@H](CCCCN)NC(=O)[C@@H]1CCCN1C(=O)[C@@H](N)CCCNC(=N)N)C(c1ccccc1)c1ccccc1)C(N)=O | – | 17000 | 1300 | 3600 |
| CSCC[C@H](NC(=O)[C@H](CC(C)C)NC(=O)CNC(=O)[C@@H](NC(=O)[C@H](Cc1ccccc1)NC(=O)[C@H](CCC(N)=O)NC(=O)[C@H](CCC(N)=O)NC(=O)[C@@H]1CCCN1C(=O)[C@H](CCCCN)NC(=O)[C@@H]1CCCN1C(=O)[C@@H](N)CCCNC(=N)N)C(c1ccccc1)c1ccccc1)C(N)=O | – | 2200 | 500 | 670 |

Second part, the molecule after the results:

| EC50 [1] [nM] | IC50 [2] [nM] | IC50 [3] [nM] | IC50 [4] [nM] | SMILES |
| --- | --- | --- | --- | --- |
| 1.2 | 2200 | 3.1 | 380 | CSCC[C@H](NC(=O)[C@H](CC(C)C)NC(=O)CNC(=O)[C@H](Cc1ccccc1)NC(=O)[C@@H](NC(=O)[C@H](CCC(N)=O)NC(=O)[C@H](CCC(N)=O)NC(=O)[C@@H]1CCCN1C(=O)[C@H](CCCCN)NC(=O)[C@@H]1CCCN1C(=O)[C@@H](N)CCCN=C(N)N)[C@H]1CCc2ccccc21)C(N)=O |
| 4170 | > 10000 | 2800 | 3900 | CSCC[C@H](NC(=O)[C@H](CC(C)C)NC(=O)CNC(=O)[C@H](Cc1ccccc1)NC(=O)[C@H](NC(=O)[C@H](CCC(N)=O)NC(=O)[C@H](CCC(N)=O)NC(=O)[C@@H]1CCCN1C(=O)[C@H](CCCCN)NC(=O)[C@@H]1CCCN1C(=O)[C@@H](N)CCCN=C(N)N)C1Cc2ccccc2C1)C(N)=O |
| – | 1900 | 2400 | 520 | CSCC[C@H](NC(=O)[C@H](CC(C)C)NC(=O)CNC(=O)[C@H](Cc1ccccc1)NC(=O)[C@@H]1Cc2ccccc2CN1C(=O)[C@H](CCC(N)=O)NC(=O)[C@H](CCC(N)=O)NC(=O)[C@@H]1CCCN1C(=O)[C@H](CCCCN)NC(=O)[C@@H]1CCCN1C(=O)[C@@H](N)CCCN=C(N)N)C(N)=O |
| – | 20000 | 1200 | 18000 | CSCC[C@H](NC(=O)[C@H](CC(C)C)NC(=O)CNC(=O)[C@@H]1Cc2ccccc2CN1C(=O)[C@H](Cc1ccccc1)NC(=O)[C@H](CCC(N)=O)NC(=O)[C@H](CCC(N)=O)NC(=O)[C@@H]1CCCN1C(=O)[C@H](CCCCN)NC(=O)[C@@H]1CCCN1C(=O)[C@@H](N)CCCN=C(N)N)C(N)=O |
| 3100 | > 10000 | – | 4900 | CSCC[C@H](NC(=O)[C@H](CC(C)C)NC(=O)CNC(=O)[C@H](Cc1ccccc1)NC(=O)/C(=C/c1ccccc1)NC(=O)[C@H](CCC(N)=O)NC(=O)[C@H](CCC(N)=O)NC(=O)[C@@H]1CCCN1C(=O)[C@H](CCCCN)NC(=O)[C@@H]1CCCN1C(=O)[C@@H](N)CCCN=C(N)N)C(N)=O |
| 8.4 | 11700 | – | 950 | CSCC[C@H](NC(=O)[C@H](CC(C)C)NC(=O)CNC(=O)[C@H](Cc1ccccc1)NC(=O)/C(=C\c1ccccc1)NC(=O)[C@H](CCC(N)=O)NC(=O)[C@H](CCC(N)=O)NC(=O)[C@@H]1CCCN1C(=O)[C@H](CCCCN)NC(=O)[C@@H]1CCCN1C(=O)[C@@H](N)CCCN=C(N)N)C(N)=O |
| 226 | – | – | – | CSCC[C@H](NC(=O)[C@H](CC(C)C)NC(=O)CNC(=O)[C@H](Cc1ccccc1)NC(=O)[C@@H](NC(=O)[C@H](CCC(N)=O)NC(=O)[C@H](CCC(N)=O)NC(=O)[C@@H]1CCCN1C(=O)[C@H](CCCCN)NC(=O)[C@@H]1CCCN1C(=O)[C@@H](N)CCCN=C(N)N)C(c1ccccc1)c1ccccc1)C(N)=O |
| 1300 | > 10000 | 2300 | 1700 | CSCC[C@H](NC(=O)[C@H](CC(C)C)NC(=O)CNC(=O)[C@H](Cc1ccccc1)NC(=O)[C@@H](NC(=O)[C@H](CCC(N)=O)NC(=O)[C@H](CCC(N)=O)NC(=O)[C@@H]1CCCN1C(=O)[C@H](CCCCN)NC(=O)[C@@H]1CCCN1C(=O)[C@@H](N)CCCN=C(N)N)C1Cc2ccccc2C1)C(N)=O |
| – | 130 | – | – | CSCC[C@H](NC(=O)[C@H](CC(C)C)NC(=O)CNC(=O)[C@H](Cc1ccccc1)NC(=O)[C@H](Cc1ccccc1)NC(=O)[C@H](CCC(N)=O)NC(=O)[C@H](CCC(N)=O)NC(=O)[C@@H]1CCCN1C(=O)[C@H](CCCCN)NC(=O)[C@@H]1CCCN1C(=O)[C@@H](N)CCCN=C(N)N)C(N)=O [SUBSTANCE P] |
